Test results taken from ChEMBL document CHEMBL3227946, “Antianaphylactic agents. 1. 2-(Acylamino)oxazoles” (1979).
The source made the active and inactive calls. The rule behind the calls is not given here.

Key:
[1] = Antianaphylactic activity in ovalbumin sensitized albino guinea pig chopped lung assessed as inhibition of antigen-induced slow-reacting substance of anaphylaxis release at 10 ug/mL after 15 mins relative to control; format: functional, Cavia porcellus
Outline: (§1)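 Lungs were perfused with Tyrode's, chopped into 0.5-mm cubes and split into 100-mg aliquots. Aliquots were challenged with antigen ± compound and rocked at 37 °C for 15 min. Unchallenged controls gave spontaneous release. Supernatant histamine or SRS-A was bioassayed on guinea pig ileum against standards. Values are % inhibition, mean of four samples.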

[2] = system: Rattus norvegicus; assay: Antianaphylactic activity in antiovalbumin IgE serum-treated Wistar rat at 2 x 100 mg/kg, po administered 2.5 hrs prior to ovalbumin challenge measured after 45 mins by passive cutaneous anaphylaxis test; format: functional, organism-based; set-up: dose 100 mg/kg; conditions: in the assay text read “2 hrs and again 30 mins prior to” for “2.5 hrs prior to”
Outline: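 Female Wistar rats, shaved and lightly anaesthetized, received an intradermal abdominal injection of diluted rat antiovalbumin IgE serum. After 24 h they were challenged iv with ovalbumin mixed with dye. Compound was given at 2 h and again at 30 min before challenge. Rats were killed 45 min after challenge and the blue area on the inner skin surface was measured.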

[3] = Antianaphylactic activity in ovalbumin sensitized albino guinea pig chopped lung assessed as inhibition of antigen-induced histamine release at 10 ug/mL after 15 mins relative to control; format: functional, Cavia porcellus; outline: as §1
[4] = Antianaphylactic activity in human chopped lung treated with atopic serum isolated from patients allergic to cocksfoot pollen assessed as inhibition of antigen-induced histamine release at 10 ug/mL after 15 mins relative to control; format: functional; conditions: 0.25 h
Outline: (§2)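 Surgical human lung (bronchial carcinoma resections) was washed in Hank's, chopped into 0.5-mm cubes and incubated for 18 h at 18 °C with atopic serum from cocksfoot pollen-allergic patients. Tissue was washed, equilibrated in Tyrode's at 37 °C and challenged with saline pollen extract ± compound for 15 min. Histamine or SRS-A in the supernatant was bioassayed on guinea pig ileum. Values are % inhibition, mean of four samples.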

[5] = Antianaphylactic activity in human chopped lung treated with atopic serum isolated from patients allergic to cocksfoot pollen assessed as inhibition of antigen-induced slow-reacting substance of anaphylaxis release at 10 ug/mL after 15 mins relative to control; format: functional; conditions: 0.25 h; outline: as §2

SMILES: CCCCN(C(=O)C(C)C)c1ncc(C2CCCCC2)o1
- inhibition (INH) [1]: 21%
- Activity [2]: inactive

SMILES: CCCC(=O)N(c1nc(C)co1)C1CCCCC1
- inhibition (INH) [3]: 37%
- inhibition (INH) [1]: 29%
- Activity [2]: inactive

SMILES: CCCCN(C(=O)C(C)C)c1ncco1
- inhibition (INH) [3]: 8%
- inhibition (INH) [1]: 44%
- Activity [2]: inactive

SMILES: CC(=O)N(C)c1nc(C)c(C)o1
- inhibition (INH) [1]: 17%
- Activity [2]: inactive

SMILES: C=CCN(C(=O)CCC)c1nc(C)co1
- inhibition (INH) [3]: 51%
- inhibition (INH) [1]: 31%
- Activity [2]: inactive

SMILES: CCCCCN(C(=O)CC)c1nc(C)co1
- inhibition (INH) [3]: 16%
- inhibition (INH) [1]: 41%
- Activity [2]: inactive

SMILES: CCCCN(C(=O)C(C)C)c1nc(CC)co1
- inhibition (INH) [3]: 20%
- inhibition (INH) [1]: 41%
- Activity [2]: inactive

SMILES: CC(=O)N(C)c1nc(C)co1
- inhibition (INH) [3]: 0%
- inhibition (INH) [1]: 9%
- Activity [2]: inactive

SMILES: CCCCN(C(=O)C1CCCCC1)c1nc(C)co1
- inhibition at 10 µg/mL [4]: 29%
- inhibition (INH) [3]: 27%
- inhibition at 10 µg/mL [5]: 26%
- inhibition (INH) [1]: 32%
- Activity [2]: inactive

SMILES: CCCCN(C(C)=O)c1nc(C)co1
- inhibition (INH) [3]: 26%
- inhibition (INH) [1]: 39%
- Activity [2]: inactive

SMILES: CN1CCC(=C2c3ccccc3CC(=O)c3sccc32)CC1.O=C(O)/C=C/C(=O)O [KETOTIFEN FUMARATE]
- inhibition (INH) [3]: 37%
- inhibition (INH) [1]: 38%

SMILES: CCCCN(C(=O)CC1CCCC1)c1nc(C)co1
- inhibition at 10 µg/mL [4]: 0%
- inhibition (INH) [3]: 0%
- inhibition at 10 µg/mL [5]: 0%
- inhibition (INH) [1]: 22%
- Activity [2]: inactive

SMILES: CCCC(=O)N(c1nc(C)co1)C(C)CC (stereo unspecified)
- inhibition (INH) [3]: 6%
- inhibition (INH) [1]: 34%
- Activity [2]: inactive

SMILES: CCCCN(C(=O)C1CCCC1)c1nc(C)co1
- inhibition at 10 µg/mL [4]: 0%
- inhibition (INH) [3]: 47%
- inhibition at 10 µg/mL [5]: 69%
- inhibition (INH) [1]: 66%
- Activity [2]: inactive

SMILES: CCCCN(C(=O)C(C)C)c1nc(-c2ccccc2)co1
- inhibition (INH) [3]: 23%
- inhibition (INH) [1]: 39%
- Activity [2]: inactive

SMILES: CCCCN(C(=O)C(C)C)c1nc(C2CCCCC2)co1
- inhibition (INH) [1]: 0%
- Activity [2]: inactive

SMILES: CCCCN(C(=O)C(C)CC)c1nc(C)co1 (stereo in doubt; 39) [listing 1 of 2 here]
- Activity [2]: inactive

SMILES: CCCCN(C(=O)C(C)CC)c1nc(C)co1 (racemic) [listing 1 of 2 here]
- inhibition at 10 µg/mL [4]: 5%
- inhibition (INH) [3]: 54%
- inhibition at 10 µg/mL [5]: 36%
- inhibition (INH) [1]: 76%

SMILES: CCCCN(C(=O)Cc1ccccc1)c1nc(C)co1
- inhibition (INH) [3]: 0%
- inhibition (INH) [1]: 31%
- Activity [2]: inactive

SMILES: C=CCN(C(=O)C(C)C)c1nc(C)co1
- inhibition (INH) [3]: 42%
- inhibition (INH) [1]: 23%
- Activity [2]: inactive

SMILES: CCCCCCN(C(=O)C(C)C)c1nc(C)co1
- inhibition (INH) [3]: 18%
- inhibition (INH) [1]: 42%
- Activity [2]: inactive

SMILES: CCCCC(=O)N(c1nc(C)co1)C(C)C
- inhibition at 10 µg/mL [4]: 0%
- inhibition (INH) [3]: 0%
- inhibition at 10 µg/mL [5]: 0%
- inhibition (INH) [1]: 0%
- Activity [2]: inactive

SMILES: CCN(C(=O)C(C)C)c1nc(C)c(C)o1
- inhibition (INH) [3]: 13%
- inhibition (INH) [1]: 21%
- Activity [2]: inactive

SMILES: CCCCCCC(=O)N(CCCC)c1nc(C)co1
- inhibition (INH) [1]: 8%
- Activity [2]: inactive

SMILES: CCCCCCN(C(C)=O)c1nc(C)co1
- inhibition at 10 µg/mL [4]: 13%
- inhibition at 10 µg/mL [5]: 15%
- inhibition (INH) [1]: 8%
- Activity [2]: inactive

SMILES: Cc1coc(N(C)C(=O)C(C)C)n1
- inhibition (INH) [3]: 61%
- inhibition (INH) [1]: 25%
- Activity [2]: inactive

SMILES: CCC(=O)N(c1nc(C)co1)C(C)C
- inhibition at 10 µg/mL [4]: 0%
- inhibition at 10 µg/mL [5]: 0%
- inhibition (INH) [1]: 17%
- Activity [2]: inactive

SMILES: CCCCN(C(=O)C(C)C)c1nc(-c2ccc(Cl)cc2)co1
- inhibition (INH) [3]: 44%
- inhibition (INH) [1]: 37%
- Activity [2]: inactive

SMILES: CCCCN(C(=O)C1CCC1)c1nc(C)c(C)o1
- inhibition (INH) [3]: 0%
- inhibition (INH) [1]: 10%
- Activity [2]: inactive

SMILES: CCCCN(C(=O)C(C)C)c1ncc(C)o1
- inhibition (INH) [3]: 31%
- inhibition (INH) [1]: 52%
- Activity [2]: inactive

SMILES: CCCCN(C(=O)C(C)CC)c1nc(C)co1 (stereo in doubt; 39) [listing 2 of 2 here]
- inhibition (INH) [3]: 30%
- inhibition (INH) [1]: 79%

SMILES: CCCCN(C(=O)C(C)CC)c1nc(C)co1 (racemic) [listing 2 of 2 here]
- Activity [2]: inactive

SMILES: CCCC(=O)N(CC(C)CC)c1nc(C)co1 (stereo unspecified)
- inhibition (INH) [3]: 35%
- inhibition (INH) [1]: 33%
- Activity [2]: inactive

SMILES: CCCCN(C(C)=O)c1nc(C)c(C)o1
- inhibition (INH) [3]: 13%
- inhibition (INH) [1]: 32%
- Activity [2]: inactive

SMILES: CCCCc1coc(N(CCCC)C(=O)C(C)C)n1
- inhibition (INH) [1]: 14%
- Activity [2]: inactive

SMILES: CCCC(=O)N(CC)c1nc(C)co1
- inhibition (INH) [3]: 30%
- inhibition (INH) [1]: 13%
- Activity [2]: inactive

SMILES: CCCCN(C(=O)C(C)C)c1nc(C)c(C)o1
- inhibition at 10 µg/mL [4]: 49%
- inhibition (INH) [3]: 49%
- inhibition at 10 µg/mL [5]: 43%
- inhibition (INH) [1]: 43%
- Activity [2]: inactive

SMILES: CCCCN(C(=O)C(CC)CC)c1nc(C)co1
- inhibition (INH) [3]: 29%
- inhibition (INH) [1]: 55%
- Activity [2]: inactive

SMILES: CCCCN(C(=O)CCC)c1nc(C)c(C)o1
- inhibition (INH) [3]: 46%
- inhibition (INH) [1]: 37%
- Activity [2]: inactive

SMILES: CCC(C)N(C(=O)C(C)C)c1nc(C)co1 (stereo unspecified)
- inhibition (INH) [3]: 3%
- inhibition (INH) [1]: 13%
- Activity [2]: inactive

SMILES: Cc1coc(N(C(=O)C(C)C)C(C)C)n1
- inhibition at 10 µg/mL [4]: 0%
- inhibition at 10 µg/mL [5]: 0%
- inhibition (INH) [1]: 10%
- Activity [2]: inactive

SMILES: CCC(C)CN(C(=O)C(C)C)c1nc(C)co1 (stereo unspecified)
- inhibition (INH) [3]: 29%
- inhibition (INH) [1]: 37%
- Activity [2]: inactive

SMILES: CCCCN(C(=O)C(C)C)c1ncc(CC)o1
- inhibition (INH) [3]: 52%
- inhibition (INH) [1]: 35%
- Activity [2]: inactive

SMILES: CCCCN(C(=O)C(C)CC)c1nc(C)co1 (stereo in doubt; 38) [listing 1 of 2 here]
- inhibition (INH) [3]: 8%
- inhibition (INH) [1]: 63%

SMILES: CCCCCN(C(=O)C(C)C)c1nc(C)co1
- inhibition at 10 µg/mL [4]: 14%
- inhibition (INH) [3]: 28%
- inhibition at 10 µg/mL [5]: 47%
- inhibition (INH) [1]: 66%
- Activity [2]: inactive

SMILES: CCCCN(C(=O)C(C)CC)c1nc(C)co1 (stereo in doubt; 38) [listing 2 of 2 here]
- Activity [2]: inactive

SMILES: CCCCN(C(=O)C1CCCCCC1)c1nc(C)co1
- inhibition (INH) [3]: 0%
- inhibition (INH) [1]: 49%
- Activity [2]: inactive

SMILES: CCCCC(=O)N(CCCC)c1nc(C)co1
- inhibition (INH) [3]: 21%
- inhibition (INH) [1]: 49%
- Activity [2]: inactive
